Measured values published in ChEMBL document CHEMBL1124196, “Etodolac, a novel antiinflammatory agent. The syntheses and biological evaluation of its metabolites” (J Med Chem, 1988).

Columns and labels:
Rattus norvegicus [1] = experiment: Evaluated for the inhibition of adjuvant-induced hind paw edema in rats at 25 mg/kg dose; format: functional
Outline: (§1)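 Male Sprague-Dawley rats (180-200 g), groups of 10; 0.1 mL Freund's complete adjuvant (0.5 mg killed, dried Mycobacterium butyricum in mineral oil) intradermally into left hindpaw. Compound or vehicle (0.5% Tween 80 in water) by gastric lavage just before FCA (day 0) and at 24 and 48 h. Paw volume by plethysmometer before FCA and on day 3; % inhibition of mean edema versus control.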

[2] = Evaluated in vitro for its ability to inhibit prostaglandin E2 production in cultured chondrocyte cells at 25 mg/kg dose; format: functional, organism-based; details: Rattus norvegicus
Rattus norvegicus [3] = experiment: Evaluated for the inhibition of adjuvant-induced hind paw edema in rats at 12 mg/kg dose; format: functional; outline: as §1
[4] = Evaluated in vitro for its ability to inhibit prostaglandin E2 production in cultured chondrocyte cells at 12 mg/kg dose; format: functional, organism-based; details: Rattus norvegicus

SMILES	IC50 [2] [µM]	IC50 [4] [µM]	inhibition in vivo at 25 mg/kg (Rattus norvegicus [1]) [%]	inhibition in vivo at 12 mg/kg (Rattus norvegicus [3]) [%]
CCc1cc(O)cc2c3c([nH]c12)C(CC)(CC(=O)O)OCC3 (stereo not drawn) [6-HYDROXYETODOLAC]	6.5	–	10	–
CCc1c(O)ccc2c3c([nH]c12)C(CC)(CC(=O)O)OCC3 (stereo not drawn) [7-HYDROXYETODOLAC]	–	50	–	8
CCc1cccc2c3c(n(C)c12)C(CC)(CC(=O)O)OCC3 (stereo not drawn)	25	–	11	–
CCc1cccc2c3c([nH]c12)C(CC)(CC(=O)O)OCC3NC(N)=O (stereo not drawn) [4-UREIDOETODOLAC]	> 100	–	–	–

Further lines, with some results ahead:

IC50 [2] [µM]	IC50 [4] [µM]	SMILES	inhibition in vivo at 25 mg/kg (Rattus norvegicus [1]) [%]	inhibition in vivo at 12 mg/kg (Rattus norvegicus [3]) [%]
0.025	–	CCc1cccc2c3c([nH]c12)C(CC)(CC(=O)O)OCC3 (stereo not drawn) [ETODOLAC]	65	–
0.185	–	CCc1cccc2c3c([nH]c12)C(CC)(CC(=O)O)OCC3=O (stereo not drawn)	21	–
2	–	CCC1(CC(=O)O)OCCc2c1[nH]c1c(C(C)O)cccc21 (stereo not drawn) [8-(1-HYDROXYETHYL)ETODOLAC]	14	–
